DENV2 CPE = inhibitors of DENV2 cytopathic effect, primary screen, cell-based, plate reader, single concentration. hit rate 1.7% among 350,000. CPE inhibition, % at 9.99 µM. AID 651640, 2012. DENV2-infected cells, cytopathic effect rescue; in the data active = CPE inhibition above about 20%, passing the limit was not always enough; tested in BHK-21 cells;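 note: 0% = median of neutral control wells and 100% = median of positive control wells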
S100A4 MyoIIA = inhibitors of S100A4-myosin IIA peptide binding, primary screen, biochemical, fluorescence polarization, TAMRA-MyoIIA peptide; Protein S100-A4 (Homo sapiens), P26447; inhibition, % at 10.7 µM; hit rate 0.14% among 360,000;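 active = mean inhibition of at least 70% across replicates, with every replicate also reaching that level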
Target sequence (P26447 whole entry, looked up): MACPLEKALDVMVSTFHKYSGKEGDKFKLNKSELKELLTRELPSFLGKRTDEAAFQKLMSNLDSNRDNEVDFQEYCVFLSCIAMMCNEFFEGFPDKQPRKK
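Material: S100A4 monomer protein / Buffer or medium: 50 mM HEPES pH 7.2, 10 mM CaCl2, 100 mM KCl / Times: 5 min incubation before reading / Benchmarks: neutral control DMSO, positive control TFP / Reagent: labelled myosin peptide probe, 5 nM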
Xi reactivation = activators of inactive X chromosome reactivation, primary screen, imaging, XiGFP fibroblasts, GFP high-content imaging, set 2; XiGFP mouse fibroblasts, % GFP-positive cells imaging, 3 d; cells co-treated with 5-aza-dC sensitizer; scaled so ellipticine positive control = 100%; activation, % at 7.58 µM; hit rate 0.055% among 360,000; AID 743238, 2013;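 active = mean normalized replicate activation at least 10% and every replicate at or above 10%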;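 note: 0% = median of on-plate neutral control wells and 100% = ellipticine 6 µM median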
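Material: XiGFP fibroblasts, SV40-immortalized; Buffer or medium: DMEM containing 5-aza-dC; Compound dosing: single point; Times: 3 days compound exposure.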
E-selectin induc = E-selectin induction in HUVECs, primary screen, imaging, HUVEC, immunofluorescence imaging, single point; P16581; normalized: neutral wells 0, TNF-alpha wells 100; activation, % at 7.58 µM; hit rate 0.37% among 260,000;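 active = mean E-selectin-positive cell signal at least 10% of the positive control, reached in at least 60% of replicates, without over 20% cell loss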
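assay system = HUVEC, human umbilical vein endothelial cells | input = 3,000 HUVEC seeded per well | medium = EGM-2 growth medium on 0.1% gelatin-coated wells | dosing = one compound dose added by pin transfer | signal = immunofluorescence imaging | read-out basis = % PE-positive cells | control set = TNF-alpha, DMSO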
* = called active by the depositor; ? = inconclusive; · = no result shown. Shown are actives, neighbours in structure and some others; about 2% of the full set was active somewhere.

SMILES | DENV2 CPE | S100A4 MyoIIA | Xi reactivation | E-selectin induc
Cc1cc(Br)ccc1NC(=O)CN(C)C(=O)COc1cccc2c1OC(C)(C)C2 | 91* | 3 | 0 | ·
CCCC/C=C/[C@H](c1ccccc1)[C@H](CO)Cc1cccnc1 | 42* | -3 | 0 | -1
CCCOc1ccc(/C=N/NC(=O)CN2CCCCC2)cc1OCC | 0 | 0 | 0 | ·
COc1ccc(C#Cc2ccc([C@@H]3[C@H](CO)N4CCCCN(C(=O)Nc5ccc(F)cc5)C[C@@H]34)cc2)cc1 | 3 | 13 | 2 | 0
C[C@@H]1CN([C@@H](C)CO)C(=O)Cc2cc(NC(=O)Cc3ccccc3)ccc2O[C@H]1CN(C)C(=O)Nc1cccc2ccccc12 | 43* | 1 | 0 | 338*
O=C(N[C@H]1CC[C@H](CCn2cc(C3(O)CCCC3)nn2)O[C@H]1CO)C1CCOCC1 | 32* | 26 | 0 | 5
COCCNC(=S)N=Nc1c(O)[nH]c2ccc([N+](=O)[O-])cc12 | 5 | 12 | 0 | 0
CCOC(=O)c1ccc(N2C(=O)C3CCOc4ccccc4C32)cc1 (stereo not drawn) | -12 | 1 | 0 | 0
COc1ccc(S(=O)(=O)Nc2ccc3c(c2)C(=O)N([C@@H](C)CO)C[C@@H](C)[C@H](CN(C)C(=O)Cc2ccccc2)OCCCC[C@H](C)O3)cc1 | 24* | 4 | 0 | 0
O=C(CSc1ccc(-c2ccncc2)nn1)N1CCN(c2ccccc2)CC1 | -1 | 2 | 0 | 2
C[C@@H]1CN([C@@H](C)CO)C(=O)c2cc(NS(=O)(=O)c3ccc(Cl)cc3)ccc2O[C@@H](C)CCCCO[C@@H]1CN(C)C(=O)CCCN(C)C | 20* | -2 | 0 | 0
C#CCOCCOCCOCCNc1nc(N2CCN(C(=O)[C@H](CCCN=C(N)N)n3cc(C(N)[C@@H](C)CC)nn3)CC2)nc(N2CCN(C(=O)[C@H](CC(N)=O)n3cc([C@@H](N)CC(N)=O)nn3)CC2)n1 (stereo partly drawn) | -5 | 17 | 0 | 0
O=C(C[C@@H]1CC[C@H]2[C@@H](COC[C@H](O)CN2C(=O)c2ccccc2F)O1)NCc1ccccc1 | 86* | -1 | 0 | 0
CCN1[C@@H]2Cn3c(ccc(/C=C/c4ccccc4)c3=O)[C@H]1[C@@H](C(=O)NC1Cc3ccccc3C1)[C@@H]2CO | 32* | -6 | 0 | 2
COc1ccc(S(=O)(=O)Nc2ccc3c(c2)C(=O)N([C@@H](C)CO)C[C@@H](C)[C@@H](CN(C)Cc2ccc(C(=O)Nc4ccccc4N)cc2)O3)cc1 | 1 | 6 | 0 | 34*
COc1ccc(NC(=O)N(C)C[C@H]2OCCCC[C@@H](C)Oc3ccc(NC(=O)NC4CCCCC4)cc3C(=O)N([C@H](C)CO)C[C@@H]2C)cc1 | ? | 134* | 0 | 0
Cc1ccccc1S(=O)(=O)N1C(c2ccc(Cl)cc2)CC=C(C(=O)O)C1c1cccc(Cl)c1 (stereo not drawn) | 67* | -1 | 0 | 0
Cc1ccc(S(=O)(=O)N(C)C)cc1-n1c(SCC(=O)Nc2ccc(F)cc2Cl)nc2ccccc2c1=O | · | · | 0 | 0
COCCN(C(=O)CSc1ncccn1)c1c(N)n(Cc2ccccc2)c(=O)[nH]c1=O | -8 | 0 | 0 | ·
C[C@H](CO)N1C[C@H](C)[C@@H](CN(C)Cc2ccc(Cl)c(Cl)c2)Oc2ccc(NC(=O)CCCCCC(=O)Nc3ccccc3N)cc2CC1=O | -6 | 1 | 0 | -8
CCCCN(C(=O)c1ccccc1OCc1ccc(F)cc1)c1c(N)n(CC(C)C)c(=O)[nH]c1=O | 66* | 9 | 0 | ·
C[C@@H]1CN([C@H](C)CO)C(=O)c2cc(NS(=O)(=O)c3ccc(Cl)cc3)ccc2O[C@@H]1CN(C)Cc1ccccc1 | 42* | -11 | -1 | ·
COc1ccc(C)cc1NC(=O)C1CCCN(S(=O)(=O)c2ccc(-n3cnnn3)cc2)C1 (stereo not drawn) | -4 | -2 | 0 | 1
CC1(C)CC[C@]2(C(=O)O[C@@H]3O[C@H](CO)[C@@H](O)[C@H](O)[C@H]3O)CC[C@]3(C)C(=CCC4[C@@]5(C)CC[C@H](O[C@@H]6O[C@H](C(=O)O)[C@@H](O[C@H]7OC[C@@H](O)[C@@H](O)[C@@H]7O)[C@H](O)[C@H]6O)C(C)(C)C5CC[C@]43C)[C@@H]2C1 (stereo partly drawn) | 81* | -5 | 0 | 0
C[C@@H]1CCCCO[C@@H](CN(C)C(=O)CCC(F)(F)F)[C@@H](C)CN([C@H](C)CO)C(=O)c2cc(NC(=O)Nc3ccc4c(c3)OCO4)ccc2O1 | 42* | 11 | 0 | 0
SMILES | DENV2 CPE | S100A4 MyoIIA | Xi reactivation | E-selectin induc
Cc1ccc(C)c(CSC2=NN3CCCC(=O)N=C3S2)c1 | -1 | -4 | 19* | 2
CCC(=O)Nc1ccc2c(c1)C(=O)N(C)C[C@H](OC)[C@@H](C)CN(C(C)=O)[C@@H](C)CO2 | 54* | -3 | 0 | 0
COc1ccc(CNC(=S)Nc2ccc(F)c(Cl)c2)cc1OC | 2 | -3 | 0 | 0
CCN1CCN(S(=O)(=O)c2ccc(Cl)c(C(=O)NC(C)(C)C)c2)CC1 | · | -4 | 0 | 0
CCc1ccc(CN(C)C(=O)CCc2nnc(CCc3cccc(OC)c3)o2)nc1 | 0 | -4 | 0 | ·
O=C(C1=C[C@H](c2ccc3c(c2)OCO3)C[C@H](OCCCCO)O1)N1CCN(Cc2ccc3c(c2)OCO3)CC1 | 44* | -3 | 0 | 0
COc1ccc(S(=O)(=O)Nc2ccc3c(c2)CC(=O)N([C@H](C)CO)C[C@@H](C)[C@H](CN(C)S(=O)(=O)c2ccc(F)cc2)O3)cc1 | 43* | · | 0 | -15
Cn1ccc2c(-c3ccc(C(C)(C)C)cc3)cc3c(c21)C1CCC3C1 (stereo not drawn) | 21* | -1 | 0 | 0
C#CCOCCOCCOCCNc1nc(N2CCOCC2)nc(N2CCN(C(=O)[C@H](CCCN=C(N)N)n3cc(C(N)[C@@H](C)CC)nn3)CC2)n1 (stereo partly drawn) | 119* | 0 | 0 | 0
C[C@H]1CN([C@@H](C)CO)C(=O)c2cc(NC(=O)Nc3ccc(C(F)(F)F)cc3)ccc2O[C@@H]1CN(C)S(=O)(=O)c1ccccc1 | 0 | 7 | 0 | 133*
C/C=C/c1ccc([C@@H]2[C@H](CO)N(CC3CCCC3)C23CN(S(=O)(=O)CC)C3)cc1 | -6 | -2 | 0 | 0
CC1CCN(C(=O)COC(=O)CNC(=O)c2ccccc2F)CC1 | 69* | 1 | 0 | ·
COc1ccc(NC(=O)N(C)C[C@H]2OCCCC[C@@H](C)Oc3ccc(NC(=O)Nc4ccc5c(c4)OCO5)cc3C(=O)N([C@@H](C)CO)C[C@H]2C)cc1 | 70* | -9 | 0 | 0
Cc1ccccc1-c1cc(C(=O)NCc2cccc(Br)c2)nn1CC1CC(c2cccc([N+](=O)[O-])c2)=NO1 (stereo not drawn) | 34* | -10 | 0 | 0
CC(C)(C)OC(=O)COc1ccc(/C=N/NC(=O)CN2CCCCC2)cc1 | 6 | 6 | 0 | 0
COc1ccccc1-c1ccc([C@H]2[C@@H](CO)N(C(C)=O)[C@@H]2CN(C)C(C)=O)cc1 | 0 | 4 | 0 | 0
COC(=O)C1=C(C)NC2=C(C(=O)c3ccccc32)C1c1cccc(OC)c1 (stereo not drawn) | 9 | -4 | 0 | ·
O=C1CCCCn2cc(nn2)COC[C@@H](Cc2ccccc2)N1 | · | · | 0 | ·
CC1CCN(CCOc2ccc(OCc3ccccc3)cc2)CC1 | 36* | 1 | 0 | ·

Source: PubChem
